In PMC5730364 (Investigative Ophthalmology & Visual Science, 2017):
Square brackets hold non-standard residues; d marks the D form. Peptide text beside a SMILES is read from it. Orn = NCCC[C@H](N)C(=O)O

Key:
[1] = test system: corneal epithelial scrape wounds; test: In vivo corneal epithelial wound healing; parameters: species or system C57BL/6 mice
How it was run: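 C57BL/6 mice (9–13 weeks) were anaesthetised with ketamine 100 mg/kg plus xylazine 10 mg/kg ip. A 2-mm diameter corneal epithelial scrape wound was made in the right eye with an Algerbrush. Then 5 μL of test peptide (2, 64 or 640 μg/mL) or PBS vehicle was applied topically immediately, 5 min later, and at 6, 12 and 18 h. Wounds were stained with 1.5 μL 1% sodium fluorescein every 6 h until closure (24 h), imaged, and their areas measured.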

P. aeruginosa 19660_Xen5 = test: Time-kill bactericidal activity, bioluminescence; assay type: cell-based, Pseudomonas aeruginosa; conditions: Fig. 2
How it was run: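 Luciferase-tagged strain grown from a single colony in LB at 37°C overnight with agitation, diluted 1:10 into fresh LB and grown 2 h at 37°C to mid-log. Adjusted by OD600 to 1 × 10⁷ CFU/mL and exposed to test compound at several concentrations for 0, 30, 60 and 120 min. Viable cells quantified noninvasively by bioluminescence imaging. Mean ± SE of triplicates from two independent experiments.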

S. aureus 49525_Xen36 = test: Time-kill bactericidal activity, bioluminescence; assay type: cell-based, Staphylococcus aureus; conditions: 30 minutes' incubation, Fig. 4
How it was run: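 Bioluminescent S. aureus Xen36 was grown from a single colony in LB overnight at 37°C with agitation. It was diluted 1:10 into fresh LB for 2 h at 37°C to mid-log phase and adjusted by OD600 to 1 × 10⁷ CFU/mL. Then 100 μL per well was exposed to a concentration series of test peptide for 30 min. Viable-cell luminescence was read by IVIS Lumina imaging (open filter, binning 4, f-stop 1, 30 s count). Results are mean ± SE of triplicates from two independent experiments.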

SMILES	wound closure vs vehicle ([1]; at 24 hours following topical ocular administration, 2, 64 or 640 μg/mL)	effect on corneal epithelial wound healing ([1]; mice, topical 5 μL RP444 2, 64 or 640 μg/mL at 0 h, 5 minutes, 6, 12, 18 hours post wound, two independent experiments, n = 7-10 mice/group)	bactericidal activity following 60 minutes of exposure (P. aeruginosa 19660_Xen5; 60 minutes)	bactericidal activity against S. aureus (S. aureus 49525_Xen36)	bactericidal activity during the short incubation time period (P. aeruginosa 19660_Xen5; 2 hours)
C[C@H](NC(=O)[C@H](Cc1ccccc1)NC(=O)[C@H](C)NC(=O)[C@H](Cc1ccccc1)NC(=O)[C@H](CCCN)NC(=O)[C@H](C)NC(=O)[C@H](Cc1ccccc1)NC(=O)[C@H](CCCN)NC(=O)[C@H](CCCN)NC(=O)[C@H](C)NC(=O)[C@H](Cc1ccccc1)NC(=O)[C@H](CCCN)NC(=O)[C@H](CCCN)NC(=O)[C@H](Cc1ccccc1)NC(=O)[C@H](CCCN)NC(=O)[C@H](CCCN)NC(=O)[C@H](C)NC(=O)[C@H](Cc1ccccc1)NC(=O)[C@H](CCCN)NC(=O)[C@H](CCCN)NC(=O)[C@H](C)NC(=O)[C@@H](N)Cc1ccccc1)C(=O)N[C@@H](Cc1ccccc1)C(=O)O [RP444] (H-FA[Orn][Orn]FA[Orn][Orn]F[Orn][Orn]FA[Orn][Orn]FA[Orn]FAFAF-OH)	No statistically significant difference in closure	did not affect corneal epithelial wound healing	–	–	–
NC[C@H]1O[C@H](O[C@H]2[C@H](O)[C@@H](O[C@H]3O[C@H](CO)[C@@H](O)[C@H](N)[C@H]3O)[C@H](N)C[C@@H]2N)[C@H](N)C[C@@H]1O [tobramycin]	–	–	bactericidal effects at 60 minutes	neither tobramycin nor vancomycin exhibited any bactericidal effect	–
CN[C@H](CC(C)C)C(=O)N[C@H]1C(=O)N[C@@H](CC(N)=O)C(=O)N[C@H]2C(=O)N[C@H]3C(=O)N[C@H](C(=O)N[C@H](C(=O)O)c4cc(O)cc(O)c4-c4cc3ccc4O)[C@H](O)c3ccc(c(Cl)c3)Oc3cc2cc(c3O[C@@H]2O[C@H](CO)[C@@H](O)[C@H](O)[C@H]2O[C@H]2C[C@](C)(N)[C@H](O)[C@H](C)O2)Oc2ccc(cc2Cl)[C@H]1O [vancomycin]	–	–	–	neither tobramycin nor vancomycin exhibited any bactericidal effect	no evidence of bactericidal activity
